Results: ChEMBL document CHEMBL5649170, “Sustained microglial depletion with CSF1R inhibitor impairs parenchymal plaque development in an Alzheimer's disease model” (Nat Commun, 2019)
The source made the active and inactive calls. No cut-off for these calls is given here.

Experiments:
Mus musculus [1] = assay: Antialzheimer activity in 5XFAD mouse assessed as microglial numbers by measuring number of Iba positive cells per FOV in […] cortex at 75 ppm administered as rodent chow starting from 1.5 months and measured after 5 months by immunolabeling based confocal microscopic analysis (reference value: 176 to 654); format: functional; settings: route po, time 3.5 months, 2555 h
In short: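 5xFAD mice fed PLX3397 at 75 ppm in AIN-76A chow from 1.5 to 5 months of age; retrosplenial and somatosensory cortex sections stained with Thio-S and immunolabeled for IBA1; confocal imaging, IBA1+ cells and plaques quantified per region; two-tailed independent t-test, n = 4–5 per group, mean ± SEM.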

[2] = Prevention of Scn1b gene downregulation in 5XFAD mouse hippocampus assessed as percent change in Reads Per kilo base per Million mapped reads at 1200 ppm administered as rodent chow starting from 1.5 months and measured after 7 months by RNA-Seq analysis (reference value: 53.15 to 80.717 %); format: functional; settings: route po, time 5.5 months, 4015 h
[3] = Effect on Csf1r RPKM gene expression in wild type mouse thalamus at 1200 ppm administered as rodent chow starting from 1.5 months and measured after 7 months by RNA-Seq analysis (reference value: 19.596 to 21.371 RPKM); format: functional; settings: route po, time 5.5 months, 4015 h
[4] = Effect on St8sia5 gene expression in wildtype mouse hippocampus assessed as percent change in Reads Per kilo base per Million mapped reads at 1200 ppm administered as rodent chow starting from 1.5 months and measured after 7 months by RNA-Seq analysis (reference value: 83.570 to 112.150 %); format: functional; settings: route po, time 5.5 months, 4015 h
[5] = biological target: ALK tyrosine kinase receptor (Homo sapiens, UniProt Q9UM73); assay: Inhibition of ALK (unknown origin)
Sequence of ALK tyrosine kinase receptor (Q9UM73 whole entry): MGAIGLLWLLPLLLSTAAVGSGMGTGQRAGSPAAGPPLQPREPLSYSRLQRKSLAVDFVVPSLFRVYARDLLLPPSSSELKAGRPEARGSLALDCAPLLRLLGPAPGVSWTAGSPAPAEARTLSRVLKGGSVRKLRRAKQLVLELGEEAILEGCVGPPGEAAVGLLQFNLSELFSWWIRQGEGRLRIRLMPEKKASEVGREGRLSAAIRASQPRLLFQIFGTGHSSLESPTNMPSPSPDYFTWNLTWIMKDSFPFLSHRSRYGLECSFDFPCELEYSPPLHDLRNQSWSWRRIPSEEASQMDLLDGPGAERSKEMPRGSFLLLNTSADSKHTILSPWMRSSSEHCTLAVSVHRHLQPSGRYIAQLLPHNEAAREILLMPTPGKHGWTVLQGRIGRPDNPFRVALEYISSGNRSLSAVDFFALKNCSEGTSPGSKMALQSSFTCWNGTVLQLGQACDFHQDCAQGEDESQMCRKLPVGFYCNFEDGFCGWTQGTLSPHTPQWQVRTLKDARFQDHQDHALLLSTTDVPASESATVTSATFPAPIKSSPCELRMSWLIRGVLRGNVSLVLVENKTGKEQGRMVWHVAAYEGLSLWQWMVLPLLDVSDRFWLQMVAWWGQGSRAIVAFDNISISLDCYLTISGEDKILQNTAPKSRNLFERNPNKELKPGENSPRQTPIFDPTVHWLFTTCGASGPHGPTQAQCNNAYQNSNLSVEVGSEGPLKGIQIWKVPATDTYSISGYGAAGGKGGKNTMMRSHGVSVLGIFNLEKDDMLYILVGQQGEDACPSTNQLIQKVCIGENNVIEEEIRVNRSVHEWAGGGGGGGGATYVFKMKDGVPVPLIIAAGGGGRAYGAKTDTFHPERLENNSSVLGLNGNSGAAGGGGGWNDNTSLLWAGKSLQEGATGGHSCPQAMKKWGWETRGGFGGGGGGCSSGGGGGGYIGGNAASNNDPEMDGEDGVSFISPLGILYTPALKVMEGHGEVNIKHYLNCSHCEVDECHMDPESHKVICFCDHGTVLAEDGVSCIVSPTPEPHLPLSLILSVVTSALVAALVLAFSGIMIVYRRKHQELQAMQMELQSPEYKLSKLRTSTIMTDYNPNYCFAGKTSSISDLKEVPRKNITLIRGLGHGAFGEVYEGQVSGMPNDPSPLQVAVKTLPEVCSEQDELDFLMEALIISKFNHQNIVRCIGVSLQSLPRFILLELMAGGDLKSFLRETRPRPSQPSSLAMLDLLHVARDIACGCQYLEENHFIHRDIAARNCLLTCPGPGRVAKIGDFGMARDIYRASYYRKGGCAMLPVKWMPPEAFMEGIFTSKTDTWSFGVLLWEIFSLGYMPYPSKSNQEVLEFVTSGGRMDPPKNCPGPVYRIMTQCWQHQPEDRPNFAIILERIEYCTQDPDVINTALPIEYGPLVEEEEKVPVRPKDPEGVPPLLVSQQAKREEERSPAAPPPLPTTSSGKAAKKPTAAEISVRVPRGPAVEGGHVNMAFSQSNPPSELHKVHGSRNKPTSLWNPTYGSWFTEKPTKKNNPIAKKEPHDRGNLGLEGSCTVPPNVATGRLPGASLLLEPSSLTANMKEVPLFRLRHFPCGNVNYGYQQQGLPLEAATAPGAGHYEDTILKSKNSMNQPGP

[6] = Toxicity in wildtype mouse assessed as time spent in open arm at 1200 ppm administered as rodent chow for 10 to 24 weeks by Elevated plus maze test (reference value: 8.7 to 179.9 sec); settings: in vivo, po, time 10-24 weeks
[7] = Drug concentration in 5XFAD mouse plasma at 1200 ppm administered as rodent chow for 180 days; format: ADME, cell-free; settings: route po, time 180 day
Mus musculus [8] = assay: Antialzheimer activity in 5XFAD mouse assessed as percent change in claudin-5 intensity of Thio-S negative retro spinal cortex at 1200 ppm administered as rodent chow starting from 1.5 months and measured after 4 months by immunolabeling analysis relative to control; format: functional; settings: route po, time 2.5 months, 1825 h
[9] = biological target: T1, Macrophage colony-stimulating factor 1 receptor (Mus musculus) (UniProt P09581); assay: In vivo inhibition of CSF1R in wildtype mouse assessed as number of Iba1 positive cells per FOV in subiculum at 1200 ppm administered as rodent chow starting from 1.5 months and measured after 7 months by immunolabeling based confocal microscopic analysis (reference value: 482 to 1085); format: functional; settings: route po, time 5.5 months
T1 sequence (whole entry): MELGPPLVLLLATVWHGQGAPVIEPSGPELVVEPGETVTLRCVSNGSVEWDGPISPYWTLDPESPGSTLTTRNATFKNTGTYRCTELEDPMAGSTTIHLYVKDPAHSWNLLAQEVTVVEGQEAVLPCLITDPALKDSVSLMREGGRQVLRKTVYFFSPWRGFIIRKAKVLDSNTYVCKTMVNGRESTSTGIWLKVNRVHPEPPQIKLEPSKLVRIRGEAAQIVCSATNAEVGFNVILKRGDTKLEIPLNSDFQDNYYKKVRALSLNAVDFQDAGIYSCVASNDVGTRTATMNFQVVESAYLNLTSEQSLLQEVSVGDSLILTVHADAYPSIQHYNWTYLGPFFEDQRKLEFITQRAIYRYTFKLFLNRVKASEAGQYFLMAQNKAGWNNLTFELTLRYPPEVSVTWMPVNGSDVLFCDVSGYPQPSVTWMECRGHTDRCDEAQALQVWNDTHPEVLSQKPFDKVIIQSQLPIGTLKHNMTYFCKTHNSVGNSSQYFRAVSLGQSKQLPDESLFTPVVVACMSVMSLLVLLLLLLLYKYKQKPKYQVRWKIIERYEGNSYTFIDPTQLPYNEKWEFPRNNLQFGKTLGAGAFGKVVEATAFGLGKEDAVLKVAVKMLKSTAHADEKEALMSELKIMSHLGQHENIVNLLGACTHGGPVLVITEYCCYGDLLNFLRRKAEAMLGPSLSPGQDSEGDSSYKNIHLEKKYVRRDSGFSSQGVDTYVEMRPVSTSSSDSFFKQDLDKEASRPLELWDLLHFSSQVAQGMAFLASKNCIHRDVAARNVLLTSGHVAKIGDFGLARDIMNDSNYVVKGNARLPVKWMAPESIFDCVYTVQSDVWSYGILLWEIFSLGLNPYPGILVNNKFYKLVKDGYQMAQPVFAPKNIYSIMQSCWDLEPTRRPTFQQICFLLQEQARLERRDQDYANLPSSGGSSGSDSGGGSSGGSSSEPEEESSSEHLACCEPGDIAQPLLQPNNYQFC

[10] = biological target: Calcium/calmodulin-dependent protein kinase type 1 (Homo sapiens, UniProt Q14012); assay: Inhibition of CAMK1 (unknown origin)
Sequence of Calcium/calmodulin-dependent protein kinase type 1 (Q14012 whole entry): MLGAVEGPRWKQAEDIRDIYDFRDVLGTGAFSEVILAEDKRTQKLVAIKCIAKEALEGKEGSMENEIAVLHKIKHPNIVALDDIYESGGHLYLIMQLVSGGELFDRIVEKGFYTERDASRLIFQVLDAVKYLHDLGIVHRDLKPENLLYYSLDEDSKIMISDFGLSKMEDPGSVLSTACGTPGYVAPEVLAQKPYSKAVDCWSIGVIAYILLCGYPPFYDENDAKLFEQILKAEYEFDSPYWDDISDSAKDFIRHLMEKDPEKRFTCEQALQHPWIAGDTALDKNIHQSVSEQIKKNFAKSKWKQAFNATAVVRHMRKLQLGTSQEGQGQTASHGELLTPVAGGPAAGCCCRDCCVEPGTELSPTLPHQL

[11] = Effect on Scn1b gene expression in wildtype mouse hippocampus assessed as percent change in Reads Per kilo base per Million mapped reads at 1200 ppm administered as rodent chow starting from 1.5 months and measured after 7 months by RNA-Seq analysis (reference value: 86.853 to […]); format: functional; settings: route po, time 5.5 months, 4015 h
Mus musculus [12] = assay: Induction of cerebral amyloid angiopathy in […] mouse at 1200 ppm administered as rodent chow for 24 weeks by immunolabeling based confocal microscopic analysis; format: functional, organism-based; settings: route po
[13] = biological target: Serine/threonine-protein kinase PLK1 (Homo sapiens, UniProt P53350); assay: Inhibition of PLK1 (unknown origin)
Sequence of Serine/threonine-protein kinase PLK1 (P53350 whole entry): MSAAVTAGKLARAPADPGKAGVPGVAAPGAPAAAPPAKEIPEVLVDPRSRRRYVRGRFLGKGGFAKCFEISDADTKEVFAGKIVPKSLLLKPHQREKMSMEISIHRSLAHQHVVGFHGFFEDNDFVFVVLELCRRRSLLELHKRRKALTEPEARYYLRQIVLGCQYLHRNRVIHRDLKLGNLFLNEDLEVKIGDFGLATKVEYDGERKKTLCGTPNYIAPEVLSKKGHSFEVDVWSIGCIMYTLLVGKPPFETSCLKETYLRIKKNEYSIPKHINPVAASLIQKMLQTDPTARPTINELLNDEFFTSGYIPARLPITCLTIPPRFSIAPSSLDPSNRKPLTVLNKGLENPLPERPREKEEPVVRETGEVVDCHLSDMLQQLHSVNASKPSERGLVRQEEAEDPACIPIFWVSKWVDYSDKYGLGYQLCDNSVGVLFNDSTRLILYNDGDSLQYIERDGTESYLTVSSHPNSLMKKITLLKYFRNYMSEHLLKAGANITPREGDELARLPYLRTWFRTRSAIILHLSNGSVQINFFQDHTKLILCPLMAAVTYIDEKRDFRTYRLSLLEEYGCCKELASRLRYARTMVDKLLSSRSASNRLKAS

[14] = Effect on Ctsz gene expression in wild type mouse thalamus at 1200 ppm administered as rodent chow starting from 1.5 months and measured after 7 months by RNA-Seq analysis (reference value: 13.234 to 17.920 RPKM); format: functional; settings: route po, time 5.5 months, 4015 h
Mus musculus [15] = assay: Antialzheimer activity in 5XFAD mouse assessed as alteration in plaque morphology in cortex at 1200 ppm administered as rodent chow starting from 1.5 months and measured after 7 months by Thio-S labeling based confocal microscopic analysis; format: functional, organism-based; settings: route po, time 5.5 months
[16] = biological target: T1, Macrophage colony-stimulating factor 1 receptor (Mus musculus); assay: In vivo inhibition of CSF1R in wildtype mouse assessed as number of S100bteta positive cells per FOV in somatosensory cortex at 1200 ppm administered as rodent chow for 10 to 24 weeks by immunolabelling based confocal microscopic analysis (reference value: 14 to 342); format: functional; settings: route po, time 10-24 weeks
[17] = biological target: Serine/threonine-protein kinase Chk1 (Homo sapiens, UniProt O14757); assay: Inhibition of CHEK1 (unknown origin)
Sequence of Serine/threonine-protein kinase Chk1 (O14757 whole entry): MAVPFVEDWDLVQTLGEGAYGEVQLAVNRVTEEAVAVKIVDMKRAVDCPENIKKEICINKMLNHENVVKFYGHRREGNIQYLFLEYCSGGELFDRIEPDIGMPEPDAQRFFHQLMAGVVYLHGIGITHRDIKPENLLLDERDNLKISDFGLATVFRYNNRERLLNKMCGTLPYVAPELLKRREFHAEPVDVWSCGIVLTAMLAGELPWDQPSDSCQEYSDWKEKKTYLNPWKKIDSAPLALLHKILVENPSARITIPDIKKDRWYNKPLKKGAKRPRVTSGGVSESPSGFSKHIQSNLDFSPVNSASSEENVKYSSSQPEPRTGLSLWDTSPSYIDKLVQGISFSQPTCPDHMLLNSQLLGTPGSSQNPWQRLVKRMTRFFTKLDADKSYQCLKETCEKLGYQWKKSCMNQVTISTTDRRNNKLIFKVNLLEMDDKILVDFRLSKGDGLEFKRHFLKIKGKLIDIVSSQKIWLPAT

Mus musculus [18] = assay: Antialzheimer activity in 5XFAD mouse assessed as pyroglutamte-3 immunoreactivity in thalamus at 1200 ppm administered as rodent chow for 24 weeks by immunolabeling based confocal microscopic analysis; format: functional, organism-based; settings: route po
[19] = biological target: Tyrosine-protein kinase Blk (Homo sapiens, UniProt P51451); assay: Inhibition of BLK (unknown origin)
Sequence of Tyrosine-protein kinase Blk (P51451 whole entry): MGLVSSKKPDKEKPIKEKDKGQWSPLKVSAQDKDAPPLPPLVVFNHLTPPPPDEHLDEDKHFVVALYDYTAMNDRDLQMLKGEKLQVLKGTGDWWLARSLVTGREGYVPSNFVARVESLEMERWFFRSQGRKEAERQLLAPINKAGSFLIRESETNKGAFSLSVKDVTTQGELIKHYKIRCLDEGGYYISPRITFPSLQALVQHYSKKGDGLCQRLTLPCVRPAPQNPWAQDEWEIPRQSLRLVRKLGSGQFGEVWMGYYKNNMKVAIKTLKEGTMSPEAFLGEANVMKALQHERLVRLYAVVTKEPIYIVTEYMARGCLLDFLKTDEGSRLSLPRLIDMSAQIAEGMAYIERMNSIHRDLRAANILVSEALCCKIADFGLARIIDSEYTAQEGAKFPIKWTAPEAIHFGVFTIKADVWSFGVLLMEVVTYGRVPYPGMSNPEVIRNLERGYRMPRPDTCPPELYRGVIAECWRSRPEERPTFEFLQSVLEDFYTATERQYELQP

SMILES	Activity (Mus musculus [1])	Activity [2] [%]	Activity [3] [RPKM]	Activity [4] [%]	IC50 [5] [nM]	Time [6] [s]	concentration at 4320 h [7] [ng/mL]	Activity (Mus musculus [8]) [%]	Activity [9]	IC50 [10] [nM]	Activity [11] [%]	Activity (Mus musculus [12])	IC50 [13] [nM]	Activity [14] [RPKM]	Activity (Mus musculus [15])	Activity [16]	IC50 [17] [nM]	Activity (Mus musculus [18])	IC50 [19] [nM]
FC(F)(F)c1ccc(CNc2ccc(Cc3c[nH]c4ncc(Cl)cc34)cn2)cn1 [PEXIDARTINIB]	229																		
COc1ncc(F)cc1CNc1ccc(Cc2c[nH]c3ncc(C)cc23)c(F)n1 [PLX-5622]		84.37	0.064	65.471	> 1000	11.9	9090	70.238	0	> 1000	83.818	inactive	> 1000	11.055	Active	270	> 1000	Active	> 1000
